Most compounds without a hit are left out; they make up all but 3.5% or so of the library.
MrgX1 antagonist: human MrgX1 receptor antagonism, primary screen; Q96LB2; MRGX1-HEK293 calcium flux, Fluo-4, BAM8-22 antagonism; active compounds read low; B-score at 10 µM; 1.3% of 310,000 active;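 active means calcium-response B-score plate-corrected more than 3 library SD below zero, starting fluorescence within 5 deviations, no agonist response on first addition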;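 further: peak minus trough fluorescence over baseline after final BAM8-22 challenge near maximal dose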
Target sequence (Q96LB2 whole entry, looked up): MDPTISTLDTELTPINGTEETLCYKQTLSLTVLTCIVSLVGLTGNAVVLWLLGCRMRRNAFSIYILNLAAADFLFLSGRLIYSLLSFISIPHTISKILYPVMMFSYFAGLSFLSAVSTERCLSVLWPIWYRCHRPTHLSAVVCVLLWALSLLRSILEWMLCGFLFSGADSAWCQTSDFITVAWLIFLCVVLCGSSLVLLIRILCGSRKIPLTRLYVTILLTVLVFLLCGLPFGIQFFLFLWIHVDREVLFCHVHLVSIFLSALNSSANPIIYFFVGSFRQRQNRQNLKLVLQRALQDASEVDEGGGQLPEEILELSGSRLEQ
MrgX1 agonist: activates human MrgX1 receptor signaling | AID 588627 | 0.44% of 310,000 active | MrgX1-HEK293 cells, Fluo-4 calcium fluorescence, agonist mode; active compounds read high | Q96LB2 | B-score at 10 µM;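 active means calcium response B-score plate-corrected fluorescence ratio at least 3 library SD, with starting fluorescence B-score inside 5 SD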
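Material: MrgX1-expressing HEK293 cells / Dosing: compound as first of three additions / Incubation: overnight seeding, then 1 h dark dye loading / Signal: Fluo-4 NW calcium fluorescence / Evaluation: B-scored fluorescence response ratio / Benchmarks: positive and negative control wells on each plate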
RGS4 block: inhibitors of human RGS4; P49798; HEK293 M3R/RGS4 inducible, Fluo-4 calcium flux; active compounds read high; triggered by carbachol at its EC20; B-score at 10 µM; 0.45% of 310,000 active; AID 463165;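 active means B-score, a plate-corrected calcium signal, over three deviations above library mean, with baseline fluorescence within five deviations of library mean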;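 further: RGS4 expression induced by doxycycline in cells with stable M3 receptor; B-score is computed from the integrated fluorescence ratio over baseline after carbachol; higher B-score means a larger calcium signal and so more RGS4 inhibition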
Target sequence (P49798 whole entry, looked up): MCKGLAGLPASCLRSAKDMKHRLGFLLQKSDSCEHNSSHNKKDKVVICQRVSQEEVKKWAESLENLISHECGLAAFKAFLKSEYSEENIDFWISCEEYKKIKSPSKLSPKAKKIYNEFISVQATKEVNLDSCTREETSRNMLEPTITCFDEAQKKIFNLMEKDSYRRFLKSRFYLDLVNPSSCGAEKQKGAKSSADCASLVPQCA
MrgX1 PAM: allosterically activates human MrgX1 receptor signaling | MrgX1-HEK293, Fluo-4 calcium flux, FDSS; active compounds read high | Q96LB2 | 0.63% of 310,000 active | B-score at 10 µM;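 active means plate-corrected calcium response at least 3 library SD above typical, normal starting fluorescence, not activating the receptor alone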;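 further: compound read alongside a low EC10 to EC30 dose of BAM8-22 agonist; peak minus trough fluorescence over baseline measured at the second addition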
RGS4 pot: RGS4 potentiation or activation; HEK293 M3R/inducible RGS4, carbachol calcium flux Fluo4; active compounds read low; B-score at 10 µM; 0.92% of 310,000 active; AID 463111;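 active means B-score of the integrated calcium signal more than 4 SD below the library mean, with starting fluorescence not abnormally high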;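 further: negative B-score means reduced calcium response which marks RGS4 activation or potentiation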
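Assay system: HEK293 FlpIn-TREx cells, stable M3R, doxycycline-inducible RGS4 / Probe or stimulus: carbachol, ECmax concentration / Times: overnight RGS4 induction, 30 min dye load 37 °C, 20 min compound RT / Signal: kinetic calcium fluorescence imaging with Fluo4-AM dye, 2 µM / Measure: Agonist-evoked peak-minus-minimum fluorescence over baseline, integrated ratio, B score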
RGS4 block valid: RGS4 inhibitor validation; shares compounds with RGS4 block; HEK293 M3R/RGS4, carbachol calcium Fluo-4 fluorescence; carbachol added at its EC20; 0 = buffer wells, 100 = carbachol control; calcium response, % at 10 µM; 65% of 1,700 active; AID 492999;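 active means duplicate-averaged calcium response above the buffer-only control mean plus 5 SD of those controls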;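 further: integrated fluorescence ratio F max minus min over baseline F0; higher response in RGS4-induced cells means RGS4 inhibition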
RGS4 uninduced: checks RGS4 inhibitor effects in non-induced HEK293 M3R cells; shares compounds with RGS4 block; carbachol calcium Fluo-4; submaximal (EC20) carbachol stimulus; buffer wells 0%, carbachol control wells 100%; activity (percent), % at 10 µM; 20% of 1,900 active; call rule not given here;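 further: RGS4 induction absent so cells express M3R without RGS4; higher means more calcium signal and flags a non-specific hit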
RGS4 inh ctr2: signal in non-induced cells without carbachol, RGS4 inhibitor counter-screen; shares compounds with RGS4 block; HEK293 M3R/RGS4 non-induced, Fluo-4 calcium, no carbachol; normalised: buffer wells 0%, carbachol wells 100%; calcium response (agonist-mode artifact), % at 10 µM; 22% of 1,900 active; AID 493001;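 active means duplicate-averaged calcium rise in uninduced cells above buffer wells' mean plus 5 SD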
An asterisk follows results filed as active; i = inactive; nt = no result given.

SMILES | MrgX1 antagonist | MrgX1 agonist | RGS4 block | MrgX1 PAM | RGS4 pot | RGS4 block valid | RGS4 uninduced | RGS4 inh ctr2
CCc1ccccc1-n1ncc(C(=O)Nc2ccccc2OC)c1C | i | i | 7.4* | i | i | i | i | 32%*
COc1ccc(CN(C(=O)CCC(=O)Nc2cc(C)on2)C(C(=O)NC(C)(C)C)c2cccc(OC)c2OC)cc1 (stereo not given) | i | i | i | i | i | nt | nt | nt
N#CC1=C2N=C(N)c3ccccc3N2C2=C(C(=O)CCC2)C1c1ccc(F)cc1 (stereo not given) | i | i | i | i | i | nt | i | i
CCCC(=O)Nc1ccc(C=C(C(C)=O)C(C)=O)cc1 | i | i | 16* | i | i | 32%* | 30%* | i
Cc1ccc(CNC(=O)c2cn(C3CCCCC3)c(=O)c3c2c2ccccc2n3C)o1 | i | i | 6.1* | i | i | 13%* | i | i
O=C1Nc2ccccc2/C1=N/N=C/c1ccc(-c2ccc([N+](=O)[O-])cc2)o1 | nt | nt | 4.8* | nt | i | 7.5%* | 35%* | i
COc1ccc(CCNC(=O)c2nnn(CC(=O)Nc3ccc(C)cc3C)c2N)cc1OC | i | i | i | i | i | nt | nt | nt
O=C(/C(=C/O)N=Nc1ccccc1)c1ccc(Cl)cc1 | i | i | 8.7* | i | i | 64%* | 78%* | i
COc1cc(/C=C2/S/C(=N/S(=O)(=O)Cc3ccccc3)NC2=O)c([N+](=O)[O-])cc1OC | i | i | i | i | i | i | i | i
CC(=O)/C(=C/c1ccccc1)C(=O)Nc1ccccc1C | i | i | 28* | i | i | 64%* | 64%* | i
COc1ccc(C2C(C#N)=C(N)Oc3c2c(-c2ccccc2)nn3-c2ccccc2)c(OC)c1OC (stereo not given) | i | i | i | i | i | nt | i | i
NS(=O)(=O)c1ccc(NC(=O)/C(=C/c2ccncc2)NC(=O)c2ccccc2)cc1 | i | i | i | i | i | nt | nt | nt
Cc1noc(NS(=O)(=O)c2ccc(N/C=C\C(=O)c3ccccc3)cc2)c1C | i | i | i | i | i | nt | i | i
N#Cc1c(-c2ccco2)cc(C2CC2)nc1N | i | i | 5* | i | i | 5.0%* | i | i
CC(/C=N/NC(=O)c1n[nH]c2c1CCC2)=C\c1ccccc1 | i | i | i | i | i | i | i | i
Cc1cc2cc(C(c3nnnn3Cc3ccco3)N3CCc4ccccc4C3)c(=O)[nH]c2cc1C (stereo not given) | i | i | i | i | i | i | i | 39%*
COc1ccc2c(c1)c(C(O)CN1CCN(Cc3ccc4c(c3)OCO4)CC1)c(C)n2C (stereo not given) | i | i | i | i | i | nt | nt | nt
Cc1nn2c(-c3ccncc3)ccnc2c1Br | i | i | i | i | i | i | i | i
Cc1cc(NS(=O)(=O)c2ccc(Nc3nc(-c4ccc(O)cc4)cs3)cc2)no1 | i | i | i | i | i | nt | i | i
COc1ccc2o/c(=N\O)c(C(=O)Nc3ccc(C)cc3)cc2c1 | nt | nt | 12* | nt | i | 14%* | i | i
N=C1SC(c2ccccc2)C(=O)N1c1ncc(Cc2ccccc2)s1 (stereo not given) | i | i | i | i | i | nt | nt | nt
COc1ccc(C(C[N+](=O)[O-])c2c(C)cc3ccccn23)c(OC)c1 (stereo not given) | i | 41* | 13* | i | i | i | i | i
CCOc1ccc(NS(=O)(=O)c2ccc(C(=O)NC3CCC(O)CC3)cc2)cc1 (stereo not given) | i | i | i | i | i | nt | nt | nt
CCCN1C(=O)/C(=C/c2nc3ccccc3c(=O)[nH]2)c2ccccc21 | i | i | 11* | i | i | 8.5%* | i | i
Cc1nn2c(-c3ccc(F)cc3)ccnc2c1Br | i | i | i | i | i | nt | i | i
SMILES | MrgX1 antagonist | MrgX1 agonist | RGS4 block | MrgX1 PAM | RGS4 pot | RGS4 block valid | RGS4 uninduced | RGS4 inh ctr2
O=C(O)CSc1nc(-c2ccc(Cl)cc2)nc2c1oc1ccccc12 | i | i | 4.8* | i | i | 9.0%* | i | 7.0%*
CC(=O)Nc1ccc(N2CCN(c3ccc(C(F)(F)F)cn3)CC2)nc1 | i | i | i | i | i | nt | nt | nt
COC(=O)CSc1[nH]c2cc(C)ccc2c1[N+](=O)[O-] | i | i | 16* | i | i | 44%* | i | i
O=S(=O)(NCCN1CCOCC1)c1cc(Cl)ccc1Cl | i | i | i | i | i | nt | nt | nt
CN1/C(=C\C=C(/C#N)C(=O)Nc2ccc(Cl)cc2)C(C)(C)c2ccccc21 | i | i | i | i | i | nt | nt | nt
COc1ccccc1-n1cnnc1SCc1csc(-c2ccccc2)n1 | i | i | nt | i | nt | nt | nt | nt
COC(=O)c1c(NC(=O)CC2SC(N)=NC2=O)sc2c1CCC(C)C2 (stereo not given) | i | i | i | i | i | nt | i | i
CC(=O)C1=C(C)OC(N)=C(C#N)C1c1cccc([N+](=O)[O-])c1 (stereo not given) | i | i | 7.2* | i | i | i | i | i
CCC(C(=O)NC1CCCCC1)N(Cc1cccs1)C(=O)c1snc(C(N)=O)c1N (stereo not given) | i | i | i | i | i | nt | nt | nt
CCOC(=O)/C(C#N)=C/c1cn(CCC(=O)O)nc1-c1ccccc1 | i | i | i | i | i | i | i | i
Cc1ccc(S(=O)(=O)N(CC(=O)N2CCCCC2)c2cccc(C)c2)cc1 | i | i | i | i | i | nt | nt | nt
O=C(NC(C(=O)N/N=C/c1ccccc1)c1n[nH]c(=O)c2ccccc12)c1ccccc1 (stereo not given) | i | i | i | i | i | i | i | 10%*
CN1CCN(CCOc2ccc(-c3ccccc3)cc2)CC1 | i | i | i | i | i | nt | nt | nt
CCOC(=O)C1=C(O)CSC1=Nc1cccc2ccccc12 | i | i | i | i | i | nt | nt | nt
NS(=O)(=O)c1ccc(CCNC(=O)C(=O)NCC2OCCN2S(=O)(=O)c2ccc(Cl)cc2)cc1 (stereo not given) | i | i | i | i | i | nt | nt | nt

High-throughput results as filed in PubChem.
